Laboratory results reported in ChEMBL document CHEMBL3593173, “Discovery of novel N-(5-(tert-butyl)isoxazol-3-yl)-N'-phenylurea analogs as potent FLT3 inhibitors and evaluation of their activity against acute myeloid leukemia in vitro and in vivo” (Bioorg Med Chem, 2015).

Test system: MV4-11
Test: Cytotoxicity against human MV4-11 cells incubated for 72 hrs by MTT assay
Type: functional, cell-based
Conditions: MV4-11, 72 h
Procedure, shortened: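 Leukemia cells were grown with 10% FBS at 37 °C in 5% CO₂; MV4-11 was kept in IMDM. Cells were seeded at 1–4 × 10⁴ per well, and an equal volume of medium containing increasing inhibitor concentrations was added. MTT was added for 2–4 h, formazan was dissolved in DMSO, and OD was read at 570 nm to derive IC50.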

Row | Compound | IC50 [nM]
1 | CC(C)(C)c1cc(NC(=O)Nc2ccc(-c3cn4cccc(F)c4n3)cc2)no1 | 12.2
2 | CC(C)(C)c1cc(NC(=O)Nc2ccc(-c3cn4ccc(Br)cc4n3)cc2)no1 | 9.59
3 | CCOc1ccn2cc(-c3ccc(NC(=O)Nc4cc(C(C)(C)C)on4)cc3)nc2c1 | 11.6
4 | CC(C)(C)c1cc(NC(=O)Nc2ccc(-c3cn4ncccc4n3)cc2)no1 | 59
5 | Cc1ccc2nc(-c3ccc(NC(=O)Nc4cc(C(C)(C)C)on4)cc3)cn2c1 | 4.08
6 | CC(C)(C)c1cc(NC(=O)Nc2ccc(-c3nc4ccccc4o3)cc2)no1 | 82.6
7 | Cc1cccn2cc(-c3ccc(NC(=O)Nc4cc(C(C)(C)C)on4)cc3)nc12 | 248
